The values that follow come from ChEMBL document CHEMBL3091336, “Analogs of the Allosteric Heat Shock Protein 70 (Hsp70) Inhibitor, MKT-077, as Anti-Cancer Agents” (ACS Med Chem Lett, 2013).

Each structure is given as a SMILES string. The source made the active and inactive calls. The calls are words filed in the database; no cut-off is given here.

Series [1] concerns MCF7. The experiment in a line: Cytotoxicity against human MCF7 cells assessed as growth inhibition after 72 hrs by MTT assay. It counts as functional, cell-based. As to conditions: MCF7, 72 h. In outline: (§1)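 Antiproliferative activity measured by MTT assay. EC50 is the average of triplicate experiments, with error as SEM.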
A further series deals with MEF. The experiment in a line: Cytotoxicity against C57BL/6 mouse MEF assessed as growth inhibition after 72 hrs by MTT assay. It counts as cell-based. As to conditions: C57BL/6, MEF. Summed up:
as §1
A general note: Tetrazolium dyes change colour on reduction, which living cells bring about.

The subject of series [2] is MDA-MB-231. The experiment in a line: Cytotoxicity against human MDA-MB-231 cells assessed as growth inhibition after 72 hrs by MTT assay. It counts as functional, cell-based. As to conditions: MDA-MB-231, 72 h. Summed up:
as §1

A short description of series [3]: Half life in mouse liver microsomes at 1 uM incubated for 15 mins prior to beta-NADPH addition by LC-MS/MS analysis. The format is ADME, Microsome. As to conditions: for t1/2: microsomes, 0.25 h, 1 µM. Summed up:
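Compounds at 1 μM incubated with mouse liver microsomes. Degradation followed by LC–MS and reported as half-life.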
In general terms: Liver microsomes are a subcellular fraction often used to study metabolism.

A short description of series [4]: Drug metabolism in mouse liver microsomes assessed as compound life time. It counts as ADME, Microsome. Summed up: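 Compounds at 1 μM incubated with liver microsomes from C57BL/6 mice; disappearance of parent compound followed by LC–MS and reported as microsomal lifetime (t1/2, min).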
The nature of series [5]: Selectivity ratio of EC50 for C57BL/6 mouse MEF to EC50 for human MCF-7 cells. As to conditions: C57BL/6, mouse and human, mouse embryonic fibroblasts (MEF) versus MCF-7 cells; read-out: Ratio EC50. It counts as ADME, cell-based. In outline: (§2)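 Antiproliferative EC50 values measured by MTT assay in mouse embryonic fibroblasts and in the breast cancer line (MCF7 or MDA-MB-231), averaged over triplicate experiments, error SEM. Selectivity taken as the ratio of fibroblast EC50 to cancer-cell EC50.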

For series [6], the system named is MDA-MB-231. Briefly: Inhibition of HSP70 in human MDA-MB-231 cells assessed as reduction of Akt1 level at 0.6 to 10 uM after 24 hrs by Western blot analysis. It counts as cell-based. Summed up:
(§3)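 MCF7 or MDA-MB-231 cells treated for 24 h across a range of concentrations. Lysates probed by Western blot for the Hsp70 clients p53, Akt1 and Raf1, alongside Hsp70 and Hsp90. Blots are representative of experiments run in triplicate.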
On the technique in general: Immunoblotting shows a protein as a band on a membrane.

Series [7] relates to MCF7. Briefly: Upregulation of Hsp70 protein expression in human MCF7 cells at 0.6 to 10 uM after 24 hrs by Western blot analysis. It counts as functional, cell-based. Summed up: (§4)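 MCF7 and MDA-MB-231 cells treated for 24 h across a range of concentrations. Lysates Western blotted for p53, Akt1, Raf1, Hsp70 and Hsp90. Representative of triplicate experiments.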
For series [8], the system named is MDA-MB-231. The experiment in a line: Inhibition of HSP70 in human MDA-MB-231 cells assessed as reduction of Raf level at 0.6 to 10 uM after 24 hrs by Western blot analysis. It counts as cell-based. Summed up: as §3
The nature of series [9]: Selectivity ratio of EC50 for C57BL/6 mouse MEF to EC50 for human MDA-MB-231 cells. The format is ADME. As to conditions: C57BL/6, mouse and human, mouse embryonic fibroblasts (MEF) versus MDA-MB-231 cells. Summed up:
as §2

The test system of series [10] is MDA-MB-231. Briefly: Upregulation of Hsp90 protein expression in human MDA-MB-231 cells at 0.6 to 10 uM after 24 hrs by Western blot analysis. It counts as functional, cell-based. Summed up: as §4
Series [11] relates to MCF7. The experiment in a line: Upregulation of Hsp90 protein expression in human MCF7 cells at 0.6 to 10 uM after 24 hrs by Western blot analysis. The format is functional, cell-based. In outline:
as §4

Series [12] relates to MCF7. Briefly: Inhibition of HSP70 in human MCF7 cells assessed as reduction of Raf level at 0.6 to 10 uM after 24 hrs by Western blot analysis. The format is cell-based. Summed up:
as §3

In series [13] the test system is MCF7. The experiment in a line: Inhibition of HSP70 in human MCF7 cells assessed as induction of […] p53 level at 5 to 10 uM after 24 hrs by Western blot analysis. The format is cell-based. Summed up: as §4
Series [14] relates to MDA-MB-231. The experiment in a line: Upregulation of Hsp70 protein expression in human MDA-MB-231 cells at 0.6 to 10 uM after 24 hrs by Western blot analysis. It counts as functional, cell-based. Summed up: as §4
The subject of series [15] is MCF7. Briefly: Inhibition of HSP70 in human MCF7 cells assessed as reduction of Akt1 level at 0.6 to 10 uM after 24 hrs by Western blot analysis. It counts as cell-based. In outline: as §3
The subject of series [16] is MDA-MB-231. Briefly: Induction of apoptosis in human MDA-MB-231 cells assessed as caspase-3 cleavage at 10 uM after 48 hrs. The format is functional, cell-based. In outline:
(§5)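 MDA-MB-231 cells treated for 48 h. Cleavage of caspase 3 and PARP detected by Western blot. Representative of duplicate experiments.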

The test system of series [17] is MDA-MB-231. Briefly: Induction of autophagic flux in human MDA-MB-231 cells assessed as increase in p62 oligomerization at 5 to 10 uM after 24 hrs. The format is functional, cell-based.
The test system of series [18] is MCF7. Briefly: Induction of autophagic flux in human MCF7 cells assessed as decrease in p62 monomer level at 5 to 10 uM after 24 hrs. The format is functional, cell-based.
Series [19] has as its system MCF7. The experiment in a line: Induction of autophagic flux in human MCF7 cells assessed as increase in p62 oligomerization at 5 to 10 uM after 24 hrs. It counts as functional, cell-based.
Series [20] is described as follows: Binding affinity to [1H-15N]-DnaK (1 to 388) nucleotide binding domain (unknown origin) at 200 uM by NMR analysis.
Series [21] concerns MDA-MB-231. Briefly: Induction of autophagic flux in human MDA-MB-231 cells assessed as decrease in p62 monomer level at 5 to 10 uM after 24 hrs. It counts as functional, cell-based.
The subject of series [22] is MDA-MB-231. Briefly: Induction of apoptosis in human MDA-MB-231 cells assessed as PARP cleavage at 10 uM after 48 hrs. It counts as functional, cell-based. In outline: as §5

In general, EC50 refers to the concentration needed to bring the measured effect to its halfway point. By half-life is commonly meant how long it takes for the measured level to halve. High values mean slow loss, low ones fast loss. On to `CCn1c(=O)/c(=C2\Sc3ccccc3N2C)s/c1=C\c1cccc[n+]1CC.[Cl-]`, for which the EC50 in the series on MCF7 [1] was 2200 nM; with MEF it was above 50000 nM; in the series with MDA-MB-231 [2], 1400 nM. The compound also showed a half-life at 1 µM in [3] (liver microsomes) below 5 min. Further, the Time in [4] amounted to 4.4 min.

For orientation: inhibition means how much of the control response was suppressed. Turning to `CCn1c(=O)/c(=C2\Sc3cccc(F)c3N2C)s/c1=C\c1scc[n+]1Cc1ccccc1.[Cl-]`, the figures for the selectivity ratio in [5] and in [9] were 8 and 21, respectively. Moreover, the inhibition with MDA-MB-231 [6], in the series with MDA-MB-231 [8], in the series on MCF7 [12] and in the series on MCF7 [15] was 25% throughout. Moreover, the outcome with MCF7 [7], with MDA-MB-231 [10], with MCF7 [11] and with MDA-MB-231 [14] was inactive. In addition, the half-maximal effective concentration (EC50) in the series with MCF7 [1] is 1000 nM; in the series with MEF, 8300 nM; in the series with MDA-MB-231 [2] it was 400 nM. The t1/2 entry in series [3] is “ND(Insoluble)”. The inhibition result in the series on MCF7 [13] is “Active”.

For `CCn1c(=O)/c(=C2\Sc3cc(Cl)ccc3N2C)s/c1=C\c1scc[n+]1Cc1ccccc1.[Cl-]`, the outcome (in the series with MDA-MB-231 [16]; with MDA-MB-231 [17]; in the series with MCF7 [18]; in the series with MCF7 [19]; in [20]; in the series with MDA-MB-231 [21]) was Active. Besides, in the series on MDA-MB-231 [22], the outcome was Active. Moreover, the EC50 came out at 700 nM in the series on MCF7 [1], 24000 nM in the series with MEF and 400 nM with MDA-MB-231 [2]. This compound had a t1/2 in series [3] of 37 min.
